Measurements taken from article PMC3553949 (Nucleic Acids Research, 2012).
Where a chain is given by its changes, count along the chain named. “Also recorded” adds a separate entry of the source. Non-standard residues stand in square brackets, D forms with d. No end group written: not given here. pT = C[C@@H](OP(=O)(O)O)[C@H](N)C(=O)O

Columns and labels:
NIPP1 FHA domain = NIPP1 FHA domain (Homo sapiens, UniProt Q12972); test: NMR titration; assay type: binding
Method in brief: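 ¹⁵N-labelled NIPP1 FHA domain was expressed in E. coli grown in M9 with ¹⁵NH₄Cl, His₆-MBP tag removed by TEV, and purified by size exclusion. The domain (0.1 mM) in 20 mM BisTris pH 6.3, 50 mM NaCl, 5 mM DTT was titrated with increasing mouse EZH2 dodecapeptide concentrations at 298 K (500 MHz, 2D ¹H,¹⁵N HSQC). Kd came from nonlinear fitting of CSP versus peptide concentration.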

[1] = test system: EZH2-FHA interaction (EGFP-EZH2 / GST-FHA of NIPP1); test: Competition GST pull-down of EGFP-EZH2 with EZH2 dodecapeptides; assay type: binding; conditions: 1 mM of the indicated EZH2 dodecapeptides
EGFP-EZH2 [2] = assay type: cell-based, mouse; conditions: 100 µM roscovitine, 2 h preincubation, HEK293T cells
Method in brief: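 HEK293T cells were transfected (Jetprime) with EGFP-tagged mouse EZH2, then preincubated with the CDK inhibitor roscovitine before lysis. EGFP-EZH2 was probed by immunoblot with a rabbit antibody raised against the Thr416-phosphorylated peptide (residues 410–421) coupled to KLH. The antibody was affinity-purified on non-phospho and phospho-peptide–BSA columns. Detection was by ECL imaging.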

EED, SUZ12 and RbAp48 = test: PRC2 components in immunoprecipitated EGFP-EZH2 complexes; assay type: binding; conditions: immunoblot, Supplementary Figure S5
PP1 = PP1 associated with immunoprecipitated EGFP-EZH2; assay type: binding; conditions: HEK293T cell lysates, immunoblot
Method in brief: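 EGFP-EZH2 (wild-type or TP5 mutant; EGFP-βgal control) was transiently expressed in HEK293T cells and immunoprecipitated from lysates. Lysis buffers contained 20 mM NaF, 5 µM leupeptin, 0.5 mM PMSF and 0.5 mM benzamidine. Co-precipitated PP1 was detected by immunoblotting with ECL.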

endogenous NIPP1 = test: Co-immunoprecipitation of EZH2 fusions with endogenous NIPP1; assay type: binding; conditions: HEK293T cell lysates
EGFP-EZH2 [3] = test: Phosphorylation status of EGFP-EZH2 TP mutants in cells; assay type: cell-based, mouse; conditions: EGFP-EZH2 mutant from cells, immunoblot
Method in brief: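 EGFP-tagged mouse EZH2 variants (EGFP alone as control) were expressed in cells and isolated by EGFP trap. Elution used 0.2 M glycine pH 2.5 for 90 s, immediately neutralised with 1 M Tris pH 10.8. Eluates were immunoblotted with a pan-phospho-Thr-Pro antibody and an affinity-purified phospho-Thr416 (pTP5) antibody. Blots were visualised by ECL and quantified by densitometry.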

EGFP-EZH2 [4] = test: In vitro phosphorylation of EGFP-EZH2 by cyclinA/CDK2; assay type: biochemical, mouse; conditions: autoradiography, γ32P-ATP, cyclinA/CDK2, 60 min, 30°C
Method in brief: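 Purified EGFP-tagged mouse EZH2 was incubated 60 min at 30°C with recombinant cyclinA/CDK2 (bacterially expressed). Buffer: 20 mM Tris/HCl pH 7.5, 2 mM DTT, 0.1 mg/ml BSA, 2 mM MgAc, 100 µM ATP, with or without γ³²P-ATP.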

NIPP1-FHA domain = test: GST pull-down of EGFP-EZH2 TP mutants with GST-FHA; assay type: binding; conditions: Thr to Ala mutants, n = 4
Method in brief: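 Mouse EZH2 Thr→Ala mutants were made by site-directed mutagenesis in an EGFP-IRES-puro vector and transfected with Jetprime. Lysis buffers contained NaF, leupeptin, PMSF and benzamidine.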

[5] = biological target: NIPP1 FHA domain (15N-labelled, for NMR); test: NMR titration
EZH2, EED and SUZ12 = test: EGFP trap of EGFP-NIPP1 and co-precipitation of core PRC2 components; assay type: binding; conditions: EGFP-NIPP1 WT or FHAm, HEK293T cell lysates
Method in brief: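 EGFP-NIPP1 is expressed in HEK293T cells by plasmid transfection (Jetprime) and captured by EGFP trap from lysates. Lysis buffer contains 20 mM NaF, 5 µM leupeptin, 0.5 mM PMSF and 0.5 mM benzamidine. Co-precipitated proteins are detected by immunoblotting, using anti-EZH2 (AC-22), an in-house rabbit anti-EED raised against His-EED, and anti-SUZ12 (3C1.2).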

EGFP-EZH2 [6] = test: In vitro dephosphorylation of EGFP-EZH2 by PP1; assay type: biochemical, mouse
Method in brief: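 Mouse EGFP-EZH2 is expressed in HEK293T cells and isolated by immunoprecipitation or EGFP trap. It is incubated 30 min at 30°C in 50 mM Tris/HCl pH 7.5, 1 mM DTT, 0.1 mg/ml BSA with one of: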

## ANSRCQ(p)TPIKMK [pTP5]
NIPP1 FHA domain; 10-fold molar excess of the peptide
  saturation of binding: Saturation was not achieved even after a 10-fold molar excess of the peptide
NIPP1 FHA domain; summary in Discussion
  binding of purified FHA domain to EZH2-derived dodecapeptide: interacts rather poorly
[1]
  EZH2-FHA interaction in presence of peptide: decreased EZH2-FHA interaction

## CC[C@H](CO)Nc1nc(NCc2ccccc2)c2ncn(C(C)C)c2n1 [roscovitine]
EGFP-EZH2 [2]
  binding of EGFP-EZH2 to GST-FHA: abolished
  detection of EGFP-EZH2 by pTP5 antibody: not detected

## EZH2-WT: EGFP- or Dam-tagged wild-type mouse EZH2
EED, SUZ12 and RbAp48
  abundance of EED, SUZ12 and RbAp48 in complex: equally abundant
PP1
  associated PP1: contained the same amount of PP1

## EZH2-mTP5: EZH2 with Thr416 (TP5) mutated to Ala
EED, SUZ12 and RbAp48
  abundance of EED, SUZ12 and RbAp48 in complex: equally abundant
Endogenous NIPP1
  co-immunoprecipitation with endogenous NIPP1: no longer co-immunoprecipitated with endogenous NIPP1
EGFP-EZH2 [3]
  pTP5 signal: not detected
EGFP-EZH2 [4]
  in vitro phosphorylation of EZH2 by CDK2: moderately reduced
NIPP1-FHA domain
  binding of EZH2 TP mutant to GST-FHA: complete loss of binding
PP1
  associated PP1: contained the same amount of PP1

## ANSRCQ[pT]PIKMK [EZH2 410-421 peptide, phosphorylated at Thr416 (pTP5)]
[5]
  Kd: 1.9 mM

B1: EGFP-NIPP1: ectopically expressed EGFP-NIPP1 wild-type (protein)
chain: MAAAANSGSSLPLFDCPTWAGKPPPGLHLDVVKGDKLIEKLIIDEKKYYLFGRNPDLCDFTIDHQSCSRVHAALVYHKHLKRVFLIDLNSTHGTFLGHIRLEPHKPQQIPIDSTVSFGASTRAYTLREKPQTLPSAVKGDEKMGGEDDELKGLLGLPEEETELDNLTEFNTAHNKRISTLTIEEGNLDIQRPKRKRKNSRVTFSEDDEIINPEDVDPSVGRFRNMVQTAVVPVKKKRVEGPGSLGLEESGSRRMQNFAFSGGLYGGLPPTHSEAGSQPHGIHGTALIGGLPMPYPNLAPDVDLTPVVPSAVNMNPAPNPAVYNPEAVNEPKKKKYAKEAWPGKKPTPSLLI
modifications: left off: EGFP, end not stated, kept
EZH2, EED and SUZ12
  co-precipitation of PRC2 components: Both EZH2 and EED co-precipitated; also recorded: SUZ12, which interacts directly with EZH2 but not with EED ([19]), only co-precipitated with the WT NIPP1 fusion

B2: FHA mutant: EGFP-NIPP1 with mutated FHA domain (protein)
chain: B1 chain with S68A, R69A, V70A, H71A
modifications: left off: EGFP, end not stated, kept
EZH2, EED and SUZ12
  co-precipitation of PRC2 components: only EED co-sedimented

B3: NIPP1: recombinant His-NIPP1, or immunoprecipitated EGFP-NIPP1/PP1 complex (protein, UniProt Q12972 1-351, looked up)
Nuclear inhibitor of protein …: B1 chain
modifications: His tag
EGFP-EZH2 [6]; 500 nM PP1, recombinant His-NIPP1 4.5 µM to 55 nM
  effect on PP1-mediated dephosphorylation of EGFP-EZH2: abolished
EGFP-EZH2 [6]; after pretreatment with trypsin
  dephosphorylation of EGFP-EZH2 by immunoprecipitated NIPP1/PP1: the immunoprecipitate dephosphorylated EGFP-EZH2
EGFP-EZH2 [6]; without trypsin pretreatment, co-precipitated PP1 present
  dephosphorylation of EGFP-EZH2 by immunoprecipitated NIPP1/PP1: not dephosphorylated
